The record followed here is ChEMBL document CHEMBL1255483, “Intra- and extracellular activities of dicloxacillin against Staphylococcus aureus in vivo and in vitro” (Antimicrob Agents Chemother, 2010).

Data set [1] can be described thus: Ratio of fAUC (24 hrs) in NMRI mouse at 76 mg/kg administered every 2 hrs to MIC for Staphylococcus aureus E19977. It is filed as functional. In a few lines: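 Modeled free AUC over 24 h divided by the MIC, not measured directly. Single subcutaneous DCX doses were given to NMRI mice, and plasma was assayed by S. lutea bioassay. Noncompartmental analysis used trapezoidal mean points plus a fitted monoexponential extrapolated to 24 h. Free fraction came from a square-root fit to plasma ultrafiltration binding (10–400 mg/liter spike, 1 h, 37°C). The MIC was measured by broth microdilution at pH 7.4.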

Data set [2] relates to Staphylococcus aureus. Description: Bactericidal activity against Staphylococcus aureus ATCC 25923 infected in human THP1 cells assessed as log reduction in bacterial count at 10 times MIC after 24 hrs by time-kill assay. It is filed as functional, THP-1. In a few lines:
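Intracellular model in THP-1 macrophages: opsonized S. aureus was added at 4 bacteria per macrophage for 45 min. Non-phagocytized bacteria were removed by washing and brief PBS incubation with gentamicin (50 mg/liter). Cells were then incubated up to 24 h with a wide range of extracellular dicloxacillin concentrations. Result is change in log₁₀ CFU per mg cell protein from time zero. n = 3.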

The nature of data set [3]: fT>MIC in Staphylococcus aureus E19977 infected NMRI mouse at 120 mg/kg administered every 6 hrs. It is filed as functional. In a few lines: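 Calculated percentage of 24 h at steady state that free plasma DCX exceeds the strain MIC (microdilution, pH 7.4). Concentrations were simulated from single subcutaneous dose plasma curves in NMRI mice (S. lutea bioassay), adjusted with a square-root model of concentration-dependent free fraction from ultrafiltration. The regimen was dosed subcutaneously in mice infected intraperitoneally with 10^7.4 CFU, and peritoneal CFU were read after 24 h of therapy.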

The subject of a further data set is THP-1. Description: Cytotoxicity against human THP1 cells at 500 mg/L after 24 hrs by trypan blue exclusion method. It is filed as cell-based. The conditions noted are these: thp-1, 24 h. The method, boiled down: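 THP-1 macrophage viability was checked by trypan blue exclusion after 24 h of exposure to DCX at concentrations up to 500 mg/liter.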
The nature of data set [4]: Ratio of fCmax in NMRI mouse at 80 mg/kg administered every 8 hrs to MIC for Staphylococcus aureus E19977. It is filed as functional. The method, boiled down: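 Free Cmax/MIC was modelled, not measured. Single-dose subcutaneous plasma curves from NMRI mice were projected to the multiple-dose regimens. Free fraction came from a square-root fit of unbound fraction versus total concentration. Binding was measured by ultrafiltration of mouse plasma spiked with 10–400 mg/liter and held 1 h at 37°C. MIC was for strain E19977.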

Data set [5] relates to Staphylococcus aureus. The experiment in a line: Bactericidal activity against Staphylococcus aureus E19977 assessed as log change in bacterial count after 24 hrs. It is filed as functional. The method, boiled down: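 Extracellular broth time- and concentration-kill test. The inoculum was ~10⁶ CFU/ml, exposed to a wide range of DCX concentrations, with CFU counted after 5 and 24 h. The read-out was Δlog CFU/ml versus time zero (mean ± SD, n = 3). A sigmoidal fit with slope 1 gave Emax and EC50. Cstatic was read by graphical interpolation as the concentration giving no change from the inoculum.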

SMILES strings stand for the structures. Bounds are passed on as bounds.

As to `Cc1onc(-c2c(Cl)cccc2Cl)c1C(=O)N[C@@H]1C(=O)N2[C@@H]1SC(C)(C)[C@@H]2C(=O)O` [DICLOXACILLIN], in data set [1], the fAUC/MIC is 227.43 h. Moreover, the FC with Staphylococcus aureus [2] is <1. In addition, in data set [3], the “fT>MIC” value is listed as 37.78%. Moreover, in the data set with THP-1, the Activity result was “Non-toxic”. Further, in data set [4], the Ratio stood at 30.64. Further, the Emax in the data set with Staphylococcus aureus [5] is -3.81 deltalog10CFU/ml.
